Reference: ChEMBL document CHEMBL4257471, “Orthoester functionalized N-guanidino derivatives of 1,5-dideoxy-1,5-imino-d-xylitol as pH-responsive inhibitors of β-glucocerebrosidase” (Medchemcomm, 2017)
Residue numbers refer to the chain shown, from its start. Activity calls are given as the source filed them. The rule behind the calls is not given here.

How the values were obtained:
[1] = Inhibition of yeast alpha-glucosidase pre-incubated for 5 mins followed by p-nitrophenyl-alpha-D-glucopyranoside substrate addition and measured after 30 mins by spectrophotometric assay; set-up: species or system Saccharomyces cerevisiae
Outline: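 Enzyme at 0.05 U mL⁻¹; p-nitrophenyl-α-D-glucopyranoside substrate at 0.7 mM final in 100 mM sodium phosphate, pH 7.2. IC50 values in μM averaged from triple independent duplicate analysis.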

[2] = biological target: Alpha-galactosidase (Coffea arabica, UniProt Q42656); test: Inhibition of green coffee beans alpha-galactosidase pre-incubated for 5 mins followed by p-nitrophenyl-alpha-D-galactopyranoside substrate addition and measured after 30 mins by spectrophotometric assay
Alpha-galactosidase, sequence (Q42656 whole entry): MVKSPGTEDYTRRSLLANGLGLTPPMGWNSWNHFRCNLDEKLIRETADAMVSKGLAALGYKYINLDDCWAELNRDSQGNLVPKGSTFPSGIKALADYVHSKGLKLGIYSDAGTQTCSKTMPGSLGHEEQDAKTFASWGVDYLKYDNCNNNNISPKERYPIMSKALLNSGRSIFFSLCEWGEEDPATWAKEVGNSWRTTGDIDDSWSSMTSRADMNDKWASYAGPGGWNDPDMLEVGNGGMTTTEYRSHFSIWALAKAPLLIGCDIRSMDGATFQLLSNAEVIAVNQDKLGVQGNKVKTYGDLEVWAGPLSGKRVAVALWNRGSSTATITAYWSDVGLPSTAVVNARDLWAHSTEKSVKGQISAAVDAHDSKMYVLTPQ
Outline: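 Enzyme at 0.05 U mL⁻¹ with p-nitrophenyl-α-D-galactopyranoside, 0.7 mM final, in sodium phosphate buffer (100 mM, pH 6.8). IC50 values in μM are averages of triple independent duplicate runs.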

[3] = Inhibition of almond beta-glucosidase pre-incubated for 5 mins followed by p-nitrophenyl-beta-D-glucopyranoside substrate addition and measured after 30 mins by spectrophotometric assay; set-up: species or system Prunus dulcis
Outline: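 Enzyme at 0.05 U mL⁻¹ with p-nitrophenyl-β-D-glucopyranoside, 0.7 mM final, in 100 mM sodium acetate, pH 5.0. IC50 values in μM are means of triple independent duplicate analyses.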

[4] = biological target: T1, Beta-galactosidase (Bos taurus, UniProt Q58D55); test: Inhibition of bovine liver beta-galactosidase pre-incubated for 5 mins followed by p-nitrophenyl-beta-D-galactopyranoside substrate addition and measured after 30 mins by spectrophotometric assay
T1 sequence (Q58D55 whole entry): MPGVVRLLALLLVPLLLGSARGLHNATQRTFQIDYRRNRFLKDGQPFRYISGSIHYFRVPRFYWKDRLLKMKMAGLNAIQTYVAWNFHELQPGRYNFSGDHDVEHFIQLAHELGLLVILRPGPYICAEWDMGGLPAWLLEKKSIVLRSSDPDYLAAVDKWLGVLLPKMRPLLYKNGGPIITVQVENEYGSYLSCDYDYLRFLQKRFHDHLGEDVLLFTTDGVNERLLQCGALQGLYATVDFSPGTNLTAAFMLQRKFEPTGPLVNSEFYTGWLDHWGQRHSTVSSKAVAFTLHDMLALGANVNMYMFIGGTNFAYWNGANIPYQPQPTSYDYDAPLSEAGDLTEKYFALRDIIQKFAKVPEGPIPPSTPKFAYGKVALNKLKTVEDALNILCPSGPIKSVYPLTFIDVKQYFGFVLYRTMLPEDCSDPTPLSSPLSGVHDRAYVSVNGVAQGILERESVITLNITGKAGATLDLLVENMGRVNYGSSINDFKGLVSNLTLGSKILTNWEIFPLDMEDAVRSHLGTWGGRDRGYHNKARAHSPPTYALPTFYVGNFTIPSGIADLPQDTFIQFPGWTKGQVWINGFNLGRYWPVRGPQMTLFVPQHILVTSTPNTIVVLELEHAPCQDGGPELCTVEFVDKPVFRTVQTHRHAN
Outline: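 Enzyme at 0.05 U mL⁻¹; p-nitrophenyl-β-D-galactopyranoside substrate, 0.7 mM final, in 100 mM sodium phosphate buffer, pH 7.2. IC50 values in μM from triple independent duplicate analysis.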

[5] = Inhibition of Penicillium decumbens naringinase pre-incubated for 5 mins followed by p-nitrophenyl-beta-D-glucopyranoside substrate addition and measured after 30 mins by spectrophotometric assay
Outline: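 Enzyme at 0.06 U mL⁻¹; substrate p-nitrophenyl-β-D-glucopyranoside at 0.7 mM final in 100 mM sodium acetate buffer, pH 5.0. IC50 values in μM, averaged from triple independent duplicate runs.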

[6] = biological target: T2, Lysosomal acid glucosylceramidase (Homo sapiens, UniProt P04062); test: Inhibition of recombinant human GBA pre-incubated for 30 mins followed by 4-methylumbelliferyl-beta-D-glucopyranoside substrate addition and measured after 10 mins using compound incubated at pH 7 buffer for 24 hrs prior to test by fluorescence assay
T2 sequence (P04062 whole entry): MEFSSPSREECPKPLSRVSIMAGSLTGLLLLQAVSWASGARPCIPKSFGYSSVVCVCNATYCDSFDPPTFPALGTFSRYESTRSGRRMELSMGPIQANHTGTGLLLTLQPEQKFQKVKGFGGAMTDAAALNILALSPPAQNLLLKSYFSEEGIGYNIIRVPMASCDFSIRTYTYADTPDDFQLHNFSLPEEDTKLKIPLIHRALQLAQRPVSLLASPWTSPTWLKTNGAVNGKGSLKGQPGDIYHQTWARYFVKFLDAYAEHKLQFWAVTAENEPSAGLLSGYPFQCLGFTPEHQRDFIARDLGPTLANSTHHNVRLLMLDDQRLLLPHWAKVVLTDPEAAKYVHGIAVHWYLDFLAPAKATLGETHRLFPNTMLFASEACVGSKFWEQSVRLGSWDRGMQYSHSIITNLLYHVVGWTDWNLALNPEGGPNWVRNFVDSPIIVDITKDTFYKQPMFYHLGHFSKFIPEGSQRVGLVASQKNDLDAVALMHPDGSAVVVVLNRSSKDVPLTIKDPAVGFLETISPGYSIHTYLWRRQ

[7] = biological target: T2, Lysosomal acid glucosylceramidase; test: Inhibition of recombinant human GBA pre-incubated for 30 mins followed by 4-methylumbelliferyl-beta-D-glucopyranoside substrate addition and measured after 10 mins using compound incubated at pH 5.2 for 24 hrs prior to test by fluorescence assay
[8] = biological target: T3, Galactocerebrosidase (Homo sapiens, UniProt P54803); test: Inhibition of recombinant human GALC at pH 5.2 pre-incubated for 10 mins followed by 4-methylumbelliferyl-beta-D-galactopyranoside substrate addition and measured after 20 mins by fluorescence assay
T3 sequence (P54803 whole entry): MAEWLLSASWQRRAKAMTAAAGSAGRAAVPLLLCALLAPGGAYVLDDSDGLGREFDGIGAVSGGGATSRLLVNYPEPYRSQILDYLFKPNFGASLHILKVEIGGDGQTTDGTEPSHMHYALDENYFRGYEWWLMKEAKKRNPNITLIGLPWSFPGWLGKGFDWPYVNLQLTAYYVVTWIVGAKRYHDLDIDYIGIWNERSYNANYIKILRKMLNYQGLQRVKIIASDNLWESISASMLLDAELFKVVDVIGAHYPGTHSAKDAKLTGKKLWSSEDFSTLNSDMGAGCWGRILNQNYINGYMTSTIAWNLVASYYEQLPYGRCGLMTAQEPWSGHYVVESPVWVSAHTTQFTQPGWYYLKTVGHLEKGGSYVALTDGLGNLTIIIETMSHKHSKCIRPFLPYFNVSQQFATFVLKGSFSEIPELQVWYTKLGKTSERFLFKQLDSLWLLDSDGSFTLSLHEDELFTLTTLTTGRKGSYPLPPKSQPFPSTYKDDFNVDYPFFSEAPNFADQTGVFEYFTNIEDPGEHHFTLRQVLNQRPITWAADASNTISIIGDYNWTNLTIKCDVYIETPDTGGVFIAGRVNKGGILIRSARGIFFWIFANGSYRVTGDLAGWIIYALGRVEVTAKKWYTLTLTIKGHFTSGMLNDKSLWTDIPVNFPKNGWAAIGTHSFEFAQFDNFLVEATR
Outline: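 Human recombinant enzyme assayed with 4-methylumbelliferyl-β-D-galactopyranoside substrate. IC50 values in μM, averaged from triple independent duplicate analysis.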

[9] = Drug degradation in aqueous solution at room temperature after 6 days; format: physicochemical; settings: read-out: Drug degradation
[10] = tested on: T4, Lysosomal acid glucosylceramidase (Homo sapiens), P04062 [N409S]; test: Chaperone activity at GBA N370S mutant in Gaucher disease patient-derived fibroblasts assessed as restoration of enzyme activity at 1 to 10000 nM after 4 days by 4-methylumbelliferyl-beta-D-glucopyranoside substrate based fluorescence assay
T4 sequence (whole entry): T2 sequence (P04062 whole entry) with N409S

[11] = tested on: T5, Lysosomal acid glucosylceramidase (Homo sapiens), P04062 [L483P]; test: Chaperone activity at GBA L444P mutant in Gaucher disease patient-derived fibroblasts assessed as restoration of enzyme activity at 1 to 10000 nM after 4 days by 4-methylumbelliferyl-beta-D-glucopyranoside substrate based fluorescence assay
T5 sequence (whole entry): T2 sequence (P04062 whole entry) with L483P

| IC50 [1] | IC50 [2] | IC50 [3] | IC50 [4] | IC50 [5] | IC50 [6] | IC50 [7] | IC50 [8] | degraded at 144 h [9] | Activity [10] | Activity [11] | SMILES |
| --- | --- | --- | --- | --- | --- | --- | --- | --- | --- | --- | --- |
| > 30 µM | > 30 µM | 14.6 µM | > 30 µM | > 30 µM | 0.025 µM | > 30 µM | > 30 µM | < 3% | Active | inactive | CCCCCCCCOC1OCC(CNC(=N)N2C[C@@H](O)[C@H](O)[C@@H](O)C2)O1 (stereo partly drawn) |
|  |  |  |  |  |  |  |  |  | Active |  | OC[C@H]1CNC[C@@H](O)[C@@H]1O |
| > 30 µM | > 30 µM | > 30 µM | > 30 µM | 0.085 µM |  |  | > 30 µM |  |  |  | CCCCCCCCCN1C[C@H](O)[C@@H](O)[C@H](O)[C@H]1CO |
| > 30 µM | > 30 µM | 19.2 µM | > 30 µM | > 30 µM | 2.56 µM | > 30 µM | > 30 µM | < 3% | Active |  | CCCCOC1OCC(CNC(=N)N2C[C@@H](O)[C@H](O)[C@@H](O)C2)O1 (stereo partly drawn) |
